Reference: ChEMBL document CHEMBL1165965, “Synthesis and structure-activity relationships of 1,2,3,4-tetrahydropyrido[2,3-b]pyrazines as potent and selective inhibitors of the anaplastic lymphoma kinase” (Bioorg Med Chem, 2010)

Key:
[1] = biological target: Casein kinase I isoform epsilon (Homo sapiens) (UniProt P49674); assay: Inhibition of CSNK1E at 1 uM
Outline: (§1)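 Single-concentration screen using Ambit Bioscience KINOMEscan technology across a panel of 250–400 kinases. Per-kinase inhibition from this screen was summarized as S(90), the fraction of kinases inhibited by more than 90%.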

[2] = biological target: Calcium/calmodulin-dependent protein kinase kinase 1 (Homo sapiens) (UniProt Q8N5S9); assay: Inhibition of CAMKK1 at 1 uM
Outline: (§2)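 Ambit KINOMEscan screen at a single concentration across a 250–400 kinase panel, recorded as percent inhibition. Selectivity was expressed as S(90), the fraction of kinases inhibited >90%.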

[3] = biological target: T1, Tyrosine-protein kinase receptor TYRO3 (Homo sapiens) (UniProt Q06418); assay: Inhibition of TYRO3 at 1 uM
T1 sequence (whole entry): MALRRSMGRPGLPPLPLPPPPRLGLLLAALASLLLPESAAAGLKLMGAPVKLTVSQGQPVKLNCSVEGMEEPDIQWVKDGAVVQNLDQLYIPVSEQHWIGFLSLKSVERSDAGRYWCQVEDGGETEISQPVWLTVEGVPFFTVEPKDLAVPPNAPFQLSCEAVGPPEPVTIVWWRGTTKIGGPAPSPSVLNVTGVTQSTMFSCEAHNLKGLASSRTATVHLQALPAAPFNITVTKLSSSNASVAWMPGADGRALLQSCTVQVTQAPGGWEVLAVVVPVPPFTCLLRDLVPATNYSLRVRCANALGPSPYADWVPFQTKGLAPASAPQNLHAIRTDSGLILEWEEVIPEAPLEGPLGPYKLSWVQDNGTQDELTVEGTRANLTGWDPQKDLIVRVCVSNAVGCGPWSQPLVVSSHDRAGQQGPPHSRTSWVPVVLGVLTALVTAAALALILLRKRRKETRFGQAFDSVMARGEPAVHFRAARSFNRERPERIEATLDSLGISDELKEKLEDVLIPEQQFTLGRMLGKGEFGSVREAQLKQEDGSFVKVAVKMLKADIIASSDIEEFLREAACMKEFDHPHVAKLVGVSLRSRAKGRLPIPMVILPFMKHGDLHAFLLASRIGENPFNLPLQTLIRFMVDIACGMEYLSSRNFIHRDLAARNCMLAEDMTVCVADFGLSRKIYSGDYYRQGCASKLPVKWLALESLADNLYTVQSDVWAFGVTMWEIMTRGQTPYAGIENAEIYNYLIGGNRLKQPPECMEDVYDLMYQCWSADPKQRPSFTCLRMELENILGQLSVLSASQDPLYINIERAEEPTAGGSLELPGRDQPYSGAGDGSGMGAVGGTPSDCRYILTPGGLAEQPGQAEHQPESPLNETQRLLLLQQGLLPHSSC

[4] = biological target: Serine/threonine-protein kinase PAK 5 (Homo sapiens) (UniProt Q9P286); assay: Inhibition of PAK7 at 1 uM
[5] = biological target: T2, Dual specificity protein kinase TTK (Homo sapiens) (UniProt P33981); assay: Inhibition of TTK at 1 uM
T2 sequence (whole entry): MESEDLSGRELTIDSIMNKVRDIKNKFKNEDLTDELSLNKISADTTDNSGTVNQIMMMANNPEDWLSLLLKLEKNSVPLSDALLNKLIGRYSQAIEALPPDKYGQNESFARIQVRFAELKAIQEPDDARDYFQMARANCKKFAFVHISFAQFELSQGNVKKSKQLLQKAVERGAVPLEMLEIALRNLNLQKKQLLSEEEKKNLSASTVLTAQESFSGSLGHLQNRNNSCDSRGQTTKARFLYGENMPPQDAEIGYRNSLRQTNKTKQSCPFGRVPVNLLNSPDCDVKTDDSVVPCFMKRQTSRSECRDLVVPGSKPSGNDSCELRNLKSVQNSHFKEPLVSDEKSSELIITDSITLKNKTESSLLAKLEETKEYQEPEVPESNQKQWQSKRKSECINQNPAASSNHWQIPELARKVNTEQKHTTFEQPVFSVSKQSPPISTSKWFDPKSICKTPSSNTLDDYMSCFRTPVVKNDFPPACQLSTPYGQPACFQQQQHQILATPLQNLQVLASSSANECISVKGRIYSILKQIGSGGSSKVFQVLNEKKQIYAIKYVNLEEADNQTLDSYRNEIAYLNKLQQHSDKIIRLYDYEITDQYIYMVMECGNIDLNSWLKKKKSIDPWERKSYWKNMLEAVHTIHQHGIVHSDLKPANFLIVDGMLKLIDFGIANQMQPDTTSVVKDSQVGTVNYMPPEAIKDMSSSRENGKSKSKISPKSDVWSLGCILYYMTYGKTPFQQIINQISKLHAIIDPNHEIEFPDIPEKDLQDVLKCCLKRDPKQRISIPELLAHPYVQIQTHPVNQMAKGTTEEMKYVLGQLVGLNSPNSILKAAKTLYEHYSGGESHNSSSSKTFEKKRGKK

[6] = biological target: Serine/threonine-protein kinase NIM1 (Homo sapiens) (UniProt Q8IY84); assay: Inhibition of NIM1 at 1 uM
[7] = biological target: Ephrin type-A receptor 2 (Homo sapiens) (UniProt P29317); assay: Inhibition of EPHA2 at 1 uM; outline: as §1
[8] = biological target: SRSF protein kinase 2 (Homo sapiens) (UniProt P78362); assay: Inhibition of SRPK2 at 1 uM
[9] = biological target: T3, Serine/threonine-protein kinase 4 (Homo sapiens) (UniProt Q13043); assay: Inhibition of MST1 at 1 uM
T3 sequence (whole entry): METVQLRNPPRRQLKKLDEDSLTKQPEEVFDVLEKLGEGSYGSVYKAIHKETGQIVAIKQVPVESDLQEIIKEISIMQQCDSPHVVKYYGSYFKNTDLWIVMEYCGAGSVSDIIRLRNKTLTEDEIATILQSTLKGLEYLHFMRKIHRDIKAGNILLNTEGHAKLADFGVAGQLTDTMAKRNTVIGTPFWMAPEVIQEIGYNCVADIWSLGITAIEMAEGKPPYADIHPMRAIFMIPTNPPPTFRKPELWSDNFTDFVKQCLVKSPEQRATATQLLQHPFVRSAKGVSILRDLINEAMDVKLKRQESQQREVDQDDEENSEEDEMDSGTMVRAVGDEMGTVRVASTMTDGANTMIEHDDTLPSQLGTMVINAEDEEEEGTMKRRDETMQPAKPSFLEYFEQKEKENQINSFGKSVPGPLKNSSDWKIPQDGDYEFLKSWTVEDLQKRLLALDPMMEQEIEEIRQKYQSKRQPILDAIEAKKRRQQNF

[10] = biological target: Casein kinase II subunit alpha' (Homo sapiens) (UniProt P19784); assay: Inhibition of CSNK2A2 at 1 uM; outline: as §1
[11] = biological target: Calcium/calmodulin-dependent protein kinase type II subunit beta (Homo sapiens) (UniProt Q13554); assay: Inhibition of CAMK2B at 1 uM; outline: as §2
Sequence of Calcium/calmodulin-dependent protein kinase type II subunit beta (Homo sapiens) (Q13554 whole entry): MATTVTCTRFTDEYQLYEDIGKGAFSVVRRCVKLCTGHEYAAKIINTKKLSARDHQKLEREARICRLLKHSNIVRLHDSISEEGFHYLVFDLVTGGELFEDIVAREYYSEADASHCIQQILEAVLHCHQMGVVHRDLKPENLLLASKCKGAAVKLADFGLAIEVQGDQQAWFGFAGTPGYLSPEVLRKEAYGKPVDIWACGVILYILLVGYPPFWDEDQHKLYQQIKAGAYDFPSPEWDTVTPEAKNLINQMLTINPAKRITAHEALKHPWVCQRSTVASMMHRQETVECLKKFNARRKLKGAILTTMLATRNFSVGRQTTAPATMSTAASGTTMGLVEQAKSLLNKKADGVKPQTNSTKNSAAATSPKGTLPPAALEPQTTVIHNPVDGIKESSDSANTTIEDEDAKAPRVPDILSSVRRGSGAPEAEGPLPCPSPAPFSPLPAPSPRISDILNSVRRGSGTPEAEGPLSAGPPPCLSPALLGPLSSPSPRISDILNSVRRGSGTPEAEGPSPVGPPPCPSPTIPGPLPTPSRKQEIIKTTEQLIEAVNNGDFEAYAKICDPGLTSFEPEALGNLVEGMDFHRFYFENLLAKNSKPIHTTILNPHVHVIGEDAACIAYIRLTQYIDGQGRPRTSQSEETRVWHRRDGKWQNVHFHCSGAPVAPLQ

Sequence of Casein kinase I isoform epsilon (Homo sapiens) (P49674 whole entry, looked up, canonical isoform): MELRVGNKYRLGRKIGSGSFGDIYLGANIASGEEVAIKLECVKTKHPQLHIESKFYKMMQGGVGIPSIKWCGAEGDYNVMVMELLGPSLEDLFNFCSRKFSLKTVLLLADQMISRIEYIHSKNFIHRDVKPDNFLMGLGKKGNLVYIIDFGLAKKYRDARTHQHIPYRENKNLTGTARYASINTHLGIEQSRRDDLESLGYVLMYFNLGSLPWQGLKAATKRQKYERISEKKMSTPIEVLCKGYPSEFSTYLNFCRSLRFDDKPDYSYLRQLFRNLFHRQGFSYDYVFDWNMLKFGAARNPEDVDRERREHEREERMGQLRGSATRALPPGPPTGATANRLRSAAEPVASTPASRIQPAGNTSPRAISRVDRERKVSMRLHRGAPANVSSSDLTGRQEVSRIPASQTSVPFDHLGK
Sequence of Ephrin type-A receptor 2 (Homo sapiens) (P29317 whole entry): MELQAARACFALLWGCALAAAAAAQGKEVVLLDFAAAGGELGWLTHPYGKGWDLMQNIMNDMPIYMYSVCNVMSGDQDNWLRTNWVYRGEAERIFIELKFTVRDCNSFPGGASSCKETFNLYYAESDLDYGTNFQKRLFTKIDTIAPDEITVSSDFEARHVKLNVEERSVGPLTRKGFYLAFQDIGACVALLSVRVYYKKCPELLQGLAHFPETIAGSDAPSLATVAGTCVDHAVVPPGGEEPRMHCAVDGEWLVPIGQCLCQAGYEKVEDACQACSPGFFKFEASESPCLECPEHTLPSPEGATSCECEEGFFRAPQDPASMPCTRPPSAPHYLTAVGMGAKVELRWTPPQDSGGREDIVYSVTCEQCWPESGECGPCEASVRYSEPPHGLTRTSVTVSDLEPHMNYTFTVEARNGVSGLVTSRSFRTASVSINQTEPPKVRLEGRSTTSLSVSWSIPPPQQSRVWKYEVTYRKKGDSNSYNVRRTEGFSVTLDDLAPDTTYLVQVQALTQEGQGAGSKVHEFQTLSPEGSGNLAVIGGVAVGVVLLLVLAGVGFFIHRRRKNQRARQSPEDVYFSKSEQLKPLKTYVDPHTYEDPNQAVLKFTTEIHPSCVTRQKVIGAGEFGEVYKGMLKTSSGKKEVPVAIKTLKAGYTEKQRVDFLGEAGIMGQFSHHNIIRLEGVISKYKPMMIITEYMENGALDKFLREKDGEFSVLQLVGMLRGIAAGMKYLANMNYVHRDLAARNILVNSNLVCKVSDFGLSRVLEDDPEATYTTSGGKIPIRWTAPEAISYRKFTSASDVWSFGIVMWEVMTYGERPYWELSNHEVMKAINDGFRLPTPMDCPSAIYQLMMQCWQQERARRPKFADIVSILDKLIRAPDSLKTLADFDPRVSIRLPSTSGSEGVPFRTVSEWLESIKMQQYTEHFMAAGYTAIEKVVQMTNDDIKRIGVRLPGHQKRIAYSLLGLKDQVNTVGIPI
Sequence of Serine/threonine-protein kinase NIM1 (Homo sapiens) (Q8IY84 whole entry): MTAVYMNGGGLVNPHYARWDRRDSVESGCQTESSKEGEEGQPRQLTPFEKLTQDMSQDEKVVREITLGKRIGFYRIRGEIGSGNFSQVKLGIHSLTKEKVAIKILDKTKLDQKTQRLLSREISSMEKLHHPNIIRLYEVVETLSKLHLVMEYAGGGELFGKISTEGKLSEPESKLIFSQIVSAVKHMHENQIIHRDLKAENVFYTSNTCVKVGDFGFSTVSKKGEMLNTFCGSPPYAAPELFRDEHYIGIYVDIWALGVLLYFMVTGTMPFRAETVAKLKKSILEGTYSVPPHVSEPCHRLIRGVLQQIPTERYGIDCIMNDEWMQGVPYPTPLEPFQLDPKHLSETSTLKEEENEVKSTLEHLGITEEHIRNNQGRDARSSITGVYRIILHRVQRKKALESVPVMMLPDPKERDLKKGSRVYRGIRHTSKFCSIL
Sequence of SRSF protein kinase 2 (Homo sapiens) (P78362 whole entry, looked up): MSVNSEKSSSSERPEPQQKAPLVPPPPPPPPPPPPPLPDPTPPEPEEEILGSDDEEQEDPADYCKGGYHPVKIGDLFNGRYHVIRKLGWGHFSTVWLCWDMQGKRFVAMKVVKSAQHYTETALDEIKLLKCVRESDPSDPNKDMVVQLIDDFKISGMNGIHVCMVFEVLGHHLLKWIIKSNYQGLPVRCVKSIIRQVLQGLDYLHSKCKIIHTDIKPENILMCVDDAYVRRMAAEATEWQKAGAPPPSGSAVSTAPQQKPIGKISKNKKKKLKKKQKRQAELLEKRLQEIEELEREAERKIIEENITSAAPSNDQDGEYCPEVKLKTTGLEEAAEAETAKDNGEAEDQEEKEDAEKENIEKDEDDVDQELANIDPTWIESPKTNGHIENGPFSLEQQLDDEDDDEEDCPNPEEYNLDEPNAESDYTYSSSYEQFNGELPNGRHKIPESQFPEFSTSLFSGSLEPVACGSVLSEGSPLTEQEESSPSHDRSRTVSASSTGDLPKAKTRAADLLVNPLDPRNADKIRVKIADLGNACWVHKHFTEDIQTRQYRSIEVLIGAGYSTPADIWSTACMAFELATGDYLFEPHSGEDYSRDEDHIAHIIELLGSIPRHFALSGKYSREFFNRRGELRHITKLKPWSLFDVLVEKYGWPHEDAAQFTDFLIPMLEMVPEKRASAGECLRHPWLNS
Sequence of Serine/threonine-protein kinase PAK 5 (Homo sapiens) (Q9P286 whole entry, looked up): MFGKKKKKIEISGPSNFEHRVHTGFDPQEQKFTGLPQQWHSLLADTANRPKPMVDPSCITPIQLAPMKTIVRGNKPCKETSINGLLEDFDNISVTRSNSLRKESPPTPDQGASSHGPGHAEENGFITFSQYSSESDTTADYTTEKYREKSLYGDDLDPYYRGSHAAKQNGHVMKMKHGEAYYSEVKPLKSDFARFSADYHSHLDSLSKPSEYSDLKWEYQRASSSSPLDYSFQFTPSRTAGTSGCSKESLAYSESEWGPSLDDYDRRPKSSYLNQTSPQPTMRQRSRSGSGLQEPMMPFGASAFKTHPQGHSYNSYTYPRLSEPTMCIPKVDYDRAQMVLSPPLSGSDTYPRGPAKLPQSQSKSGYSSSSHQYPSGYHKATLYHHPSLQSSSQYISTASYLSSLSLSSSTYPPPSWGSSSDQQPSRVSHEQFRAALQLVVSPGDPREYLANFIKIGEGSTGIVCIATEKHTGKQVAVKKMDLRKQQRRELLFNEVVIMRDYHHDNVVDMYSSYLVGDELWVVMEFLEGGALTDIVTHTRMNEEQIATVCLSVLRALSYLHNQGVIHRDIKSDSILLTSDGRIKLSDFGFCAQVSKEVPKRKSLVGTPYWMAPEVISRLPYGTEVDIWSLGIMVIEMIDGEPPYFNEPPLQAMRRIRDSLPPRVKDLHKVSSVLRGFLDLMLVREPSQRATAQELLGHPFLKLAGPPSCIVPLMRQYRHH
Sequence of Casein kinase II subunit alpha' (Homo sapiens) (P19784 whole entry, looked up): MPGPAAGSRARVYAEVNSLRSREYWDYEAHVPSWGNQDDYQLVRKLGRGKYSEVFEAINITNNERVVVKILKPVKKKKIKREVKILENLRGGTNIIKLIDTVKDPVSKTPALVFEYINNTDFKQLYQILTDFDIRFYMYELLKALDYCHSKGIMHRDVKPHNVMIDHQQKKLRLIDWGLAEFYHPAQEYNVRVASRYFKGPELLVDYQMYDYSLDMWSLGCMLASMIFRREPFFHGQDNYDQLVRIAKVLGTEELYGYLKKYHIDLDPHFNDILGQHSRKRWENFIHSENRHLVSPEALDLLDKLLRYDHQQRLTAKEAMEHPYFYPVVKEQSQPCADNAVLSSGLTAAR
Sequence of Calcium/calmodulin-dependent protein kinase kinase 1 (Homo sapiens) (Q8N5S9 whole entry, looked up): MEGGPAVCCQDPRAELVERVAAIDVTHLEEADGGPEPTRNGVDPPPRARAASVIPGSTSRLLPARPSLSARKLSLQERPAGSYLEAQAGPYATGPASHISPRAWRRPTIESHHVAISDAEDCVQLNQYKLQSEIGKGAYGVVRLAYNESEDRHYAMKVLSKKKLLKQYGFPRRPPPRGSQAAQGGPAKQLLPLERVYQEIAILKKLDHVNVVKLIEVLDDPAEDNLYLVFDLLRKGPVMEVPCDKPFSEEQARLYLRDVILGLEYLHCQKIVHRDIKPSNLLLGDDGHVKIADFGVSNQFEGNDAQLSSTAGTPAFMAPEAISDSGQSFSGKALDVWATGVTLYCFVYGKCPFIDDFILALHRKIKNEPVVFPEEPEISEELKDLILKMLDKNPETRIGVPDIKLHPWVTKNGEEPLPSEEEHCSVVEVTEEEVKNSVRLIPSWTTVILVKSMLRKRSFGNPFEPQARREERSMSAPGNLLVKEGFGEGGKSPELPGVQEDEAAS

| SMILES | inhibition [1] | inhibition [2] | inhibition [3] | inhibition [4] | inhibition [5] | inhibition [6] | inhibition [7] | inhibition [8] | inhibition [9] | inhibition [10] | inhibition [11] |
| --- | --- | --- | --- | --- | --- | --- | --- | --- | --- | --- | --- |
| CN1CCN(c2ccc(-c3cnc4c(c3)N(Cc3cc(F)ccc3F)CCN4)cn2)CC1 | < 50% | < 50% | < 50% | < 50% | < 50% | < 50% | < 50% | < 50% | < 50% | < 50% | < 50% |
| O=C(c1ccc(-c2cnc3c(c2)N(Cc2cc(Cl)ccc2C(F)(F)F)CCN3)cc1)N1CCC(N2CCCC2)CC1 | < 50% | < 50% | < 50% | < 50% | < 50% | – | < 50% | – | – | < 50% | < 50% |
| O=C(c1ccc(-c2cnc3c(c2)N(Cc2cc(Cl)ccc2C(F)(F)F)CCN3)cc1)N1CCCCC1 | < 50% | < 50% | < 50% | < 50% | < 50% | – | < 50% | – | – | < 50% | < 50% |
| CN1CCN(c2ccc(-c3cnc4c(c3)N(Cc3c(F)ccc(F)c3Cl)CCN4)cn2)CC1 | < 50% | < 50% | < 50% | < 50% | < 50% | < 50% | < 50% | < 50% | < 50% | < 50% | < 50% |
| COC1CCN(C(=O)c2ccc(-c3cnc4c(c3)N(Cc3cc(Cl)ccc3C(F)(F)F)CCN4)cc2)CC1 | < 50% | < 50% | < 50% | < 50% | < 50% | – | < 50% | – | – | < 50% | < 50% |
| O=C(O)c1ccc(-c2cnc3c(c2)N(Cc2cc(Cl)ccc2C(F)(F)F)CCN3)cc1 | < 50% | < 50% | < 50% | < 50% | < 50% | – | < 50% | – | – | < 50% | < 50% |
| CC(=O)N1CCN(c2cc(-c3cnc4c(c3)N(Cc3cc(Cl)ccc3C(F)(F)F)CCN4)ccn2)CC1 | < 50% | < 50% | < 50% | < 50% | < 50% | < 50% | < 50% | < 50% | < 50% | < 50% | < 50% |
| FC(F)(F)c1ccc(Cl)cc1CN1CCNc2ncc(-c3ccnc(N4CCNCC4)c3)cc21 | < 50% | < 50% | < 50% | < 50% | < 50% | < 50% | < 50% | < 50% | 73% | < 50% | < 50% |
| CN1CCN(c2ccc(-c3cnc4c(c3)N(Cc3cc(Cl)ccc3C(F)(F)F)CCN4)cn2)CC1 | < 50% | < 50% | < 50% | < 50% | < 50% | < 50% | < 50% | < 50% | < 50% | < 50% | < 50% |
| CN1CCN(c2ccc(-c3cnc4c(c3)N(Cc3cc(Cl)ccc3Cl)CCN4)cn2)CC1 | < 50% | < 50% | < 50% | < 50% | < 50% | < 50% | < 50% | < 50% | < 50% | < 50% | < 50% |
